Test results from ChEMBL document CHEMBL3351558, “Picomolar Inhibitors of HIV-1 Reverse Transcriptase: Design and Crystallography of Naphthyl Phenyl Ethers” (ACS Med Chem Lett, 2014).
Converted amounts (≈) assume the structure as drawn.

Experiments:
[1] = system: Human immunodeficiency virus 1; experiment: Antiviral activity against wild type HIV1 harboring reverse transcriptase K103N/Y181C mutant infected in human MT2 cells assessed as protection from virus-induced cytopathicity by MTT assay; format: functional, organism-based
[2] = system: Human immunodeficiency virus 1; experiment: Antiviral activity against wild type HIV1 3B infected in human MT2 cells assessed as protection from virus-induced cytopathicity by MTT assay; format: functional, organism-based; conditions: Human immunodeficiency virus 1, 3B
[3] = system: Human immunodeficiency virus 1; experiment: Antiviral activity against wild type HIV1 harboring reverse transcriptase Y181C mutant infected in human MT2 cells assessed as protection from virus-induced cytopathicity by MTT assay; format: functional, organism-based
[4] = Cytotoxicity against human MT2 cells assessed as reduction in cell viability by MTT assay; format: cell-based
[5] = Aqueous solubility of the compound at pH 6.5 after 48 hrs by shake-flask method; format: physicochemical
Summary of the method: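 Shake-flask method: excess solid stirred in Britton–Robinson buffer, pH 6.5, for 48 h at 25 °C. The supernatant was passed through a 0.2 μm filter and quantified by UV–vis spectrophotometry. Piroxicam served as the control.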

[6] = Human immunodeficiency virus 1, MT2, read-out: EC50

Compound | EC50 [1, 6] | EC50 [2] | EC50 [3, 6] | CC50 [4] | solubility thermodynamic at 48 h [5] | EC50 ([1]; mt2) | EC50 ([3]; mt2)
N#Cc1cc2c(Oc3ccccc3OCCn3ccc(=O)[nH]c3=O)cccc2[nH]1 | 5500 nM | 56 nM | 38000 nM | 72000 nM | – | – | –
CN1C(C(=O)Nc2ccccn2)=C(O)c2ccccc2S1(=O)=O [PIROXICAM] | – | – | – | – | 5 µg/mL (≈ 15.1 µM) | – | –
N#Cc1cc2c(Oc3ccc(F)cc3OCCn3ccc(=O)[nH]c3=O)cc(Cl)cn2c1 | 110 nM | 2.5 nM | 160 nM | 15000 nM | – | – | –
N#Cc1ccc2c(Oc3ccc(F)cc3OCCn3ccc(=O)[nH]c3=O)cc(F)cc2c1 | 21 nM | 1.9 nM | 5.6 nM | > 100000 nM | – | – | –
N#Cc1cc2c(Oc3ccc(F)cc3OCCn3ccc(=O)[nH]c3=O)cccc2o1 | 4000 nM | 40 nM | 3500 nM | > 100000 nM | – | – | –
Cc1ccnc2c1NC(=O)c1cccnc1N2C1CC1 [NEVIRAPINE] | – | – | – | > 100000 nM | – | Not Active | Not Active
N#C/C=C/c1cc(F)cc(Oc2ccc(F)cc2OCCn2ccc(=O)[nH]c2=O)c1 | 85 nM | – | 16 nM | – | 10.8 µg/mL (≈ 26.3 µM) | – | –
Cc1cc(Oc2ccccc2OCCn2ccc(=O)[nH]c2=O)c2cc(C#N)[nH]c2c1 | 800 nM | 10 nM | – | 1200 nM | – | – | Not Active
O=c1ccn(CCOc2ccccc2Oc2cccc3cc(Cl)ccc23)c(=O)[nH]1 | 710 nM | 14 nM | 1000 nM | > 100000 nM | – | – | –
N#Cc1ccc2c(Oc3ccccc3OCCn3ccc(=O)[nH]c3=O)cc(Cl)cc2c1 | 7.5 nM | 2.2 nM | 13 nM | 24000 nM | – | – | –
N#Cc1cc2c(Oc3ccc(F)cc3OCCn3ccc(=O)[nH]c3=O)cc(F)cn2c1 | 10 nM | 0.4 nM | 250 nM | 50000 nM | 43.8 µg/mL (≈ 103 µM) | – | –
N#Cc1ccc2c(Oc3ccc(F)cc3OCCn3ccc(=O)[nH]c3=O)cccc2c1 | 48 nM | 0.49 nM | 10 nM | > 100000 nM | – | – | –
N#Cc1cc2c(Oc3ccc(F)cc3OCCn3ccc(=O)[nH]c3=O)cccn2c1 | 220 nM | 2.7 nM | 600 nM | 100000 nM | – | – | –
N#Cc1cc2c(Oc3ccc(Cl)cc3OCCn3ccc(=O)[nH]c3=O)cccc2o1 | – | 7 nM | – | 7000 nM | – | Not Active | Not Active
O=c1ccn(CCOc2ccccc2Oc2cc(Cl)cc3cc(Cl)ccc23)c(=O)[nH]1 | 520 nM | 38 nM | 430 nM | 45000 nM | – | – | –
N#Cc1ccc2c(Oc3ccc(Cl)cc3OCCn3ccc(=O)[nH]c3=O)cccc2c1 | 150 nM | 1.5 nM | 48 nM | > 100000 nM | – | – | –

Compound | EC50 [1, 6] | EC50 [2] | EC50 [3, 6] | CC50 [4] | solubility thermodynamic at 48 h [5] | EC50 ([1]; mt2) | EC50 ([3]; mt2)
N#C/C=C/c1cc(Cl)cc(Oc2ccccc2OCCn2ccc(=O)[nH]c2=O)c1 | 24 nM | 0.31 nM | 46 nM | 18000 nM | 510 µg/mL (≈ 1240 µM) | – | –
N#Cc1ccc2c(Oc3ccc(Cl)cc3OCCn3ccc(=O)[nH]c3=O)cc(Cl)cc2c1 | 250 nM | 11 nM | 49 nM | 20000 nM | – | – | –
N#Cc1ccc2c(Oc3ccccc3OCCn3ccc(=O)[nH]c3=O)cccc2c1 | 15 nM | 0.53 nM | 19 nM | > 100000 nM | 4.3 µg/mL (≈ 10.8 µM) | – | –
N#Cc1cc2c(Oc3ccccc3OCCn3ccc(=O)[nH]c3=O)cc(Cl)cc2[nH]1 | 2700 nM | 340 nM | 27000 nM | 81000 nM | – | – | –
N#Cc1cc2c(Oc3ccccc3OCCn3ccc(=O)[nH]c3=O)cc(Cl)cc2o1 | 260 nM | 19 nM | 1900 nM | > 100000 nM | – | – | –
N#C/C=C/c1cc(Cl)cc(Oc2ccc(Cl)cc2OCCn2ccc(=O)[nH]c2=O)c1 | 220 nM | – | 49 nM | – | – | – | –
N#Cc1ccc2c(Oc3ccc(Cl)cc3OCCn3ccc(=O)[nH]c3=O)cc(F)cc2c1 | 150 nM | 5 nM | 32 nM | 18000 nM | – | – | –
N#Cc1cc2c(Oc3ccccc3OCCn3ccc(=O)[nH]c3=O)cc(Cl)cn2c1 | 22 nM | 3.7 nM | 220 nM | 39000 nM | – | – | –
Cc1ccc2c(Oc3ccccc3OCCn3ccc(=O)[nH]c3=O)cccc2c1 | 15000 nM | 250 nM | 12000 nM | 40000 nM | – | – | –
O=c1ccn(CCOc2ccccc2Oc2cccc3ccccc23)c(=O)[nH]1 | 5000 nM | 60 nM | 5700 nM | 80000 nM | – | – | –
N#Cc1ccc2c(Oc3ccc(F)cc3OCCn3ccc(=O)[nH]c3=O)cc(Cl)cc2c1 | 46 nM | 4.5 nM | 5.3 nM | 16000 nM | – | – | –
N#Cc1cc2c(Oc3ccccc3OCCn3ccc(=O)[nH]c3=O)cc(F)cn2c1 | 68 nM | 0.7 nM | 170 nM | 40000 nM | – | – | –
N#Cc1ccc2c(Oc3ccccc3OCCn3ccc(=O)[nH]c3=O)cc(F)cc2c1 | 6 nM | 1.1 nM | 8 nM | > 100000 nM | – | – | –
N#Cc1cc2c(Oc3ccccc3OCCn3ccc(=O)[nH]c3=O)cccn2c1 | 11 nM | 0.38 nM | 310 nM | > 100000 nM | – | – | –
N#Cc1cc2c(Oc3ccccc3OCCn3ccc(=O)[nH]c3=O)cccc2o1 | 420 nM | 18 nM | – | > 100000 nM | – | – | Not Active
